pIC50: −log10 of the molar value.
How the values were obtained:
[1] = target: Dual specificity tyrosine-phosphorylation-regulated kinase 1A (Rattus norvegicus, UniProt Q63470); assay: Inhibition of rat recombinant GST-tagged DYRK1A expressed in Escherichia coli using myelin basic protein substrate
[2] = target: Cyclin-dependent kinase 5/CDK5 activator 1 (Homo sapiens, UniProt Q00535); assay: Inhibition of human recombinant CDK5/P25 using myelin basic protein substrate; assay type: protein-complex assay
[3] = target: PI3-kinase p110-alpha/p85-alpha (Homo sapiens, UniProt P42336); assay: Inhibition of PI3K p110alpha/p85alpha by fluorescence based immunoassay; assay type: protein-complex assay
Procedure, shortened: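 ADAPTA TR-FRET ADP-detection kinase assay. Detection used 6 nM Eu-anti-ADP antibody, 12 nM Alexa647-ADP tracer and 30 mM EDTA for 30 min. Read-out was excitation 340 nm with 665/615 nm emission ratio, converted to % conversion via an ATP–ADP titration curve.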

[4] = target: Phosphatidylinositol 4,5-bisphosphate 3-kinase catalytic subunit gamma isoform (Homo sapiens, UniProt P48736); assay: Inhibition of PI3K p110gamma by fluorescence based immunoassay
Huh-7 [5] = assay: Antiproliferative activity against human HuH7 cells incubated for 48 hrs by […] dye staining based assay; assay type: functional, cell-based; details: Huh-7, 48 h
Procedure, shortened: (§1)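 After 24 h attachment, they were exposed 48 h to increasing concentrations of 0.1 to 25. Cells were then fixed in cold 90% ethanol/5% acetic acid, nuclei were Hoechst-stained, and nuclei were counted by automated imaging.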

Caco-2 [6] = assay: Antiproliferative activity against human Caco2 cells incubated for 48 hrs by […] dye staining based assay; assay type: functional, cell-based; details: Caco-2, 48 h; procedure, shortened: as §1
MDA-MB-231 = assay: Antiproliferative activity against human MDA-MB-231 cells incubated for 48 hrs by […] dye staining based assay; assay type: functional, cell-based; details: MDA-MB-231, 48 h; procedure, shortened: as §1
HCT-116 = assay: Antiproliferative activity against human HCT116 cells incubated for 48 hrs by […] dye staining based assay; assay type: functional, cell-based; details: HCT-116, 48 h
Procedure, shortened: as §1, with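 “Cells were grown per ECACC recommendations and seeded in triplicate at 2 × 10³ (HCT-116) or 4 × 10³ (other lines) per well. After” for “After”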

PC-3 [7] = assay: Antiproliferative activity against human PC3 cells incubated for 48 hrs by […] dye staining based assay; assay type: functional, cell-based; details: PC-3, 48 h
Procedure, shortened: as §1, with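 “Cells were grown per ECACC recommendations and seeded in triplicate at 2 × 10³ (HCT-116) or 4 × 10³ (other lines) per well. After” for “After”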

NCI-H727 [8] = assay: Antiproliferative activity against human NCI-H727 cells incubated for 48 hrs by […] dye staining based assay; assay type: functional, cell-based; details: NCI-H727, 48 h
Procedure, shortened: as §1, with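 “Cells were grown per ECACC recommendations and seeded in triplicate at 2 × 10³ (HCT-116) or 4 × 10³ (other lines) per well. After” for “After”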

[9] = Antiproliferative activity against human Skin fibroblasts incubated for 48 hrs by […] dye staining based assay; details: Skin fibroblast
Procedure, shortened: as §1, with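 “Cells were grown per ECACC recommendations and seeded in triplicate at 2 × 10³ (HCT-116) or 4 × 10³ (other lines) per well. After” for “After”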

PC-3 [10] = assay: Antiproliferative activity against human PC3 cells assessed as cell diminution incubated for 48 hrs by […] dye staining based assay; assay type: functional
Procedure, shortened: as §1, with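 “Cells were grown per ECACC recommendations and seeded in triplicate at 2 × 10³ (HCT-116) or 4 × 10³ (other lines) per well. After” for “After”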

Caco-2 [11] = assay: Antiproliferative activity against human Caco2 cells assessed as cell diminution incubated for 48 hrs by […] dye staining based assay; assay type: functional
Procedure, shortened: as §1, with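 “Cells were grown per ECACC recommendations and seeded in triplicate at 2 × 10³ (HCT-116) or 4 × 10³ (other lines) per well. After” for “After”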

[12] = Antiproliferative activity against human Skin fibroblasts assessed as cell diminution incubated for 48 hrs by […] dye staining based assay; details: skin fibroblast
Procedure, shortened: as §1, with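 “Cells were grown per ECACC recommendations and seeded in triplicate at 2 × 10³ (HCT-116) or 4 × 10³ (other lines) per well. After” for “After”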

Huh-7 [13] = assay: Antiproliferative activity against human HuH7 cells assessed as cell diminution incubated for 48 hrs by […] dye staining based assay; assay type: functional
Procedure, shortened: as §1, with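 “Cells were grown per ECACC recommendations and seeded in triplicate at 2 × 10³ (HCT-116) or 4 × 10³ (other lines) per well. After” for “After”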

NCI-H727 [14] = assay: Antiproliferative activity against human NCI-H727 cells assessed as cell diminution incubated for 48 hrs by […] dye staining based assay; assay type: functional
Procedure, shortened: as §1, with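 “Cells were grown per ECACC recommendations and seeded in triplicate at 2 × 10³ (HCT-116) or 4 × 10³ (other lines) per well. After” for “After”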

PI3-kinase p110-alpha/p85-alpha, sequence (P27986 whole entry): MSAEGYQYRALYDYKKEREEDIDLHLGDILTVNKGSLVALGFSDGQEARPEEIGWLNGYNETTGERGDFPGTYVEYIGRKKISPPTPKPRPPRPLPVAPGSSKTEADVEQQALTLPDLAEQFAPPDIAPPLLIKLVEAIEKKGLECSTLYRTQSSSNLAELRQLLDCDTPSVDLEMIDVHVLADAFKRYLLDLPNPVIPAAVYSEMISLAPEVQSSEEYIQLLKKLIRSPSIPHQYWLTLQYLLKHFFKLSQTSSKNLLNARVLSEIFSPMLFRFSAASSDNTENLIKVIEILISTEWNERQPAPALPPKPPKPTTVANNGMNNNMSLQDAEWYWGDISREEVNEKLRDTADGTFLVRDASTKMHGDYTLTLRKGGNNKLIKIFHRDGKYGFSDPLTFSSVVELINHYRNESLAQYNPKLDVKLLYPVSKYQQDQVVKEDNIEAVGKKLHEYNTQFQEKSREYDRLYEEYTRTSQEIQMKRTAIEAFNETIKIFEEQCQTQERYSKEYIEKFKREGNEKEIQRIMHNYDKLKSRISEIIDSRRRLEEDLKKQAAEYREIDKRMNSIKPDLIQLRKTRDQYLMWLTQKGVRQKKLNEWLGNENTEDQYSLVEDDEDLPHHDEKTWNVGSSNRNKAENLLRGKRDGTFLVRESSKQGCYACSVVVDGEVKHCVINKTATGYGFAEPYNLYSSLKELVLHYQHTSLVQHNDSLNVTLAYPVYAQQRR
PI3-kinase p110-alpha/p85-alpha, sequence (P42336 whole entry): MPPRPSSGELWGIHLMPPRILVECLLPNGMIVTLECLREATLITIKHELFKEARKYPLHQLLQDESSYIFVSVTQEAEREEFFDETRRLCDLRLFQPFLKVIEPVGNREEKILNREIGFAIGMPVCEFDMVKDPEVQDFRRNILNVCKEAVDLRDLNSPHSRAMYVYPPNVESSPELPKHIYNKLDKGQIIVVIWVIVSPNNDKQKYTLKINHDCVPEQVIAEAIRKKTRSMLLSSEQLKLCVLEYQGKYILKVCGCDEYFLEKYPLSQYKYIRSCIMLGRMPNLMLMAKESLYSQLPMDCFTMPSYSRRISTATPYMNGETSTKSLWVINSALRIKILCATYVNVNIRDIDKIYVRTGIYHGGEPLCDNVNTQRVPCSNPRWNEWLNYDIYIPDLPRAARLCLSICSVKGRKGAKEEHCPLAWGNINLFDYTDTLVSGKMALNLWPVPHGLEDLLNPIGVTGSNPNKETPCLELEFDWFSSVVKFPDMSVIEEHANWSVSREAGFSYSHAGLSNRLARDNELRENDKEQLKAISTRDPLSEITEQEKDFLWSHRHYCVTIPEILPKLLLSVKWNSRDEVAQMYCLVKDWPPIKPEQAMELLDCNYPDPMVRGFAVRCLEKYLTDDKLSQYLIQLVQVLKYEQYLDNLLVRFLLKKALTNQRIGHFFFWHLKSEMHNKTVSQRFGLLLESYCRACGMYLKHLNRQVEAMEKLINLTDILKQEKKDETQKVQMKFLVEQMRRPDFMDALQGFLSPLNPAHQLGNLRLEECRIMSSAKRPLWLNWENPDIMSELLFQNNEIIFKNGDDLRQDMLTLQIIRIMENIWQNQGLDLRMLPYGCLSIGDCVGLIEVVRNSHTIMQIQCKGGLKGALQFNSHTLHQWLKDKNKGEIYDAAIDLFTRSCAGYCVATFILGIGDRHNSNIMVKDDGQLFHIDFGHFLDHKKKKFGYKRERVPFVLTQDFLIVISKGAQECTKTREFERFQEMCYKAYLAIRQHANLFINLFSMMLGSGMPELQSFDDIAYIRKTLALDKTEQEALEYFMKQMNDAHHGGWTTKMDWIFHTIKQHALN
Phosphatidylinositol 4,5-bisphosphate 3-kinase catalytic subunit gamma isoform, sequence (P48736 whole entry, looked up, canonical isoform): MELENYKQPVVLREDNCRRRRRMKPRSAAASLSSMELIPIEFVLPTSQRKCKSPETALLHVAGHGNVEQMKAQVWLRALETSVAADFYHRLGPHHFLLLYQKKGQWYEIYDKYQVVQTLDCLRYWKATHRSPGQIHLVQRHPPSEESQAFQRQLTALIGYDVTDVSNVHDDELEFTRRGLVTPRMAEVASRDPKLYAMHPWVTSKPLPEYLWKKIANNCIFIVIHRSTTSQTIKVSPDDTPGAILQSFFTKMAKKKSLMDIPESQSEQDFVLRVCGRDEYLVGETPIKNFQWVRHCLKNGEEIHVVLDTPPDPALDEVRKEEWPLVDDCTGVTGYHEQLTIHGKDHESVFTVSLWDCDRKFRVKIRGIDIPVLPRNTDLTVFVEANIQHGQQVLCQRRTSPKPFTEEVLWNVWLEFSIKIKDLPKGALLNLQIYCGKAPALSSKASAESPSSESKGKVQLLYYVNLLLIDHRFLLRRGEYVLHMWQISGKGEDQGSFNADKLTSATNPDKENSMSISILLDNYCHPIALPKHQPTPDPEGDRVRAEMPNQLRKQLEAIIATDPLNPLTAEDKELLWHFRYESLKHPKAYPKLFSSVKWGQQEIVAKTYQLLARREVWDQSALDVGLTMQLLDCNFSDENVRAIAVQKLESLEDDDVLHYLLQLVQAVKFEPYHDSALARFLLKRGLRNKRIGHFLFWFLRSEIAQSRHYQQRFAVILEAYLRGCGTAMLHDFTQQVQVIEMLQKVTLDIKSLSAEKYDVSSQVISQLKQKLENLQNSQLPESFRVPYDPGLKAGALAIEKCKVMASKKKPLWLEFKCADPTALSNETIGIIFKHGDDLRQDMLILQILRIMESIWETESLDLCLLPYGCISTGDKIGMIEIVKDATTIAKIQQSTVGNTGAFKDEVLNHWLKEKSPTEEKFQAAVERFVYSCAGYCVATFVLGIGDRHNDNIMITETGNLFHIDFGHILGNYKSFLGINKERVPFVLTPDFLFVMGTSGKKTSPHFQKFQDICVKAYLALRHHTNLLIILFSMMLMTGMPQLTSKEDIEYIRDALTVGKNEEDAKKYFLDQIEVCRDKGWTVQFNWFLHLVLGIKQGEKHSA
Cyclin-dependent kinase 5/CDK5 activator 1, sequence (Q00535 whole entry): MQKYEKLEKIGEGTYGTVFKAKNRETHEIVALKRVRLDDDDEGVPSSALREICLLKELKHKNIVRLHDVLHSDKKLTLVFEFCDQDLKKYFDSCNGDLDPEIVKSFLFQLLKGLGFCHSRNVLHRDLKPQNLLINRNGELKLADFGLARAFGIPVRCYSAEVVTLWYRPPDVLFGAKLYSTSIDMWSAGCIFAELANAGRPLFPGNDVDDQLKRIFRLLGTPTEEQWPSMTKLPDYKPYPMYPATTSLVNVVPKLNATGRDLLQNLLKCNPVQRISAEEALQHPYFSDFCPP
Cyclin-dependent kinase 5/CDK5 activator 1, sequence (Q15078 whole entry, further chain): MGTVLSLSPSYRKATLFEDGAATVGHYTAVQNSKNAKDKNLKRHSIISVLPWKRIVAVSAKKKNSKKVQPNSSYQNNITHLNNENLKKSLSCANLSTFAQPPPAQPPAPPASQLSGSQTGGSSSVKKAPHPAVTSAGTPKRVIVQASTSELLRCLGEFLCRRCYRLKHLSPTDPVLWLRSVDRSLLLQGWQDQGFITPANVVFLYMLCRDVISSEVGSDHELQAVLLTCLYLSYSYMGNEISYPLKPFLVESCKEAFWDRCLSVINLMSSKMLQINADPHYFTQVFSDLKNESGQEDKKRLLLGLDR

Row | Structure (SMILES) | pIC50 [1] | pIC50 [2] | pIC50 [3] | pIC50 [4] | pIC50 (Huh-7 [5]) | pIC50 (Caco-2 [6]) | pIC50 (MDA-MB-231) | pIC50 (HCT-116) | pIC50 (PC-3 [7]) | pIC50 (NCI-H727 [8]) | pIC50 [9] | Activity (PC-3 [10]) [%] | Activity (Caco-2 [11]) [%] | Activity [12] [%] | Activity (Huh-7 [13]) [%] | Activity (NCI-H727 [14]) [%]
1 | Cc1n[nH]c(=O)c2c1c1cc(Br)ccc1n2Cc1ccc([N+](=O)[O-])cc1 | < 5.00 | < 5.00 | 5.22 | < 5.00 | 6.00 | 5.70 | 5.40 | 5.70 | 5.82 | 6.00 | 5.70 |  |  |  |  | 
2 | COc1ccc2c(c1)c1c(C)n[nH]c(=O)c1n2Cc1ccc(C#N)cc1 | < 5.00 | < 5.00 | 5.54 |  | 5.70 | 5.22 | 5.70 | 5.40 | 5.70 | 5.70 | 5.30 | 50 |  |  |  | 
3 | Cc1n[nH]c(=O)c2c1c1cc(F)ccc1n2Cc1ccc(C#N)cc1 | < 5.00 | < 5.00 | < 5.00 |  | 5.52 | 5.70 | 5.82 | 5.30 | 6.00 | 5.40 | < 4.60 |  |  |  |  | 
4 | COc1cccc(Cn2c3ccc(F)cc3c3c(C)n[nH]c(=O)c32)c1 | < 5.00 | < 5.00 | < 5.00 |  | 5.82 | 5.70 | 6.05 | 5.40 | 6.40 | 5.70 | < 4.60 |  |  |  |  | 
5 | COc1ccc2c(c1)c1c(C)n[nH]c(=O)c1n2Cc1ccc([N+](=O)[O-])cc1 | < 5.00 | < 5.00 | 5.59 |  | 5.52 | 5.30 | 5.70 | 5.30 | 5.52 | 5.60 | 5.40 |  |  |  |  | 
6 | Cc1n[nH]c(=O)c2c1c1cc(F)ccc1n2Cc1ccc([N+](=O)[O-])cc1 | < 5.00 | < 5.00 | < 5.00 |  | 5.30 | 5.70 | 5.70 | 5.30 | 6.22 | 5.30 | < 4.60 |  |  |  |  | 
7 | COc1ccc(Cn2c3ccc(OC)cc3c3c(C)n[nH]c(=O)c32)cc1 | < 5.00 | < 5.00 | < 5.00 |  |  |  |  |  |  |  |  |  |  |  |  | 
8 | Cc1n[nH]c(=O)c2[nH]c3ccc(F)cc3c12 | 5.25 | < 5.00 | < 5.00 |  | 5.82 | 5.40 | 5.40 | 5.30 | 5.52 | 5.70 | 5.00 |  |  |  |  | 
9 | Cc1n[nH]c(=O)c2[nH]c3ccc(Br)cc3c12 |  |  |  |  | 5.82 | 5.70 | 5.22 | 5.30 | 5.52 | 5.52 | 5.10 |  |  |  |  | 
10 | Cc1n[nH]c(=O)c2c1c1cc(F)ccc1n2Cc1cccc([N+](=O)[O-])c1 | < 5.00 | < 5.00 | < 5.00 |  | 5.52 | 5.70 | 6.10 | 5.40 | 6.15 | 5.22 | < 4.60 |  |  |  |  | 
11 | Cc1n[nH]c(=O)c2c1c1cc(Br)ccc1n2Cc1cccc([N+](=O)[O-])c1 | < 5.00 | < 5.00 | 5.29 | 5.39 | 5.70 | 5.52 | 5.30 | 5.40 | 5.30 | 5.40 | 5.30 |  |  |  |  | 
12 | COc1ccc2[nH]c3c(=O)[nH]nc(C)c3c2c1 | 5.30 | < 5.00 | < 5.00 |  | 5.52 | 5.10 | 5.30 | 4.82 | 5.15 | 5.30 | 4.70 |  |  |  |  | 
13 | COc1ccc(Cn2c3ccc(F)cc3c3c(C)n[nH]c(=O)c32)cc1 | < 5.00 | < 5.00 | 5.38 |  | 6.00 | 5.70 | 5.70 | 5.70 | 5.60 | 5.52 | 5.30 |  |  |  |  | 
14 | COc1cccc(Cn2c3ccc(Br)cc3c3c(C)n[nH]c(=O)c32)c1 | < 5.00 | < 5.00 | 5.82 | 5.66 | 5.70 | 5.70 | 5.40 | 5.70 | 5.70 | 5.30 | 5.52 |  |  |  |  | 
15 | COc1cccc(Cn2c3ccc(OC)cc3c3c(C)n[nH]c(=O)c32)c1 | < 5.00 | < 5.00 | 5.20 |  | 6.00 | 5.70 | 5.52 | 5.70 | 5.60 | 5.52 | 6.00 |  |  |  |  | 
16 | Cc1n[nH]c(=O)c2c1c1cc(F)ccc1n2Cc1cccc(C#N)c1 | < 5.00 | < 5.00 | 5.30 |  | 5.52 | 5.70 | 4.92 | 5.22 | 5.40 | 5.22 | 5.10 |  |  |  |  | 
17 | COc1ccc(Cn2c3ccc(Br)cc3c3c(C)n[nH]c(=O)c32)cc1 | < 5.00 | < 5.00 | 5.82 | 5.28 | 5.82 | 5.70 | 5.30 | 5.40 | 5.60 | 5.30 | 5.40 |  |  |  |  | 
18 | COc1ccc2c(c1)c1c(C)n[nH]c(=O)c1n2Cc1cccc([N+](=O)[O-])c1 | < 5.00 | < 5.00 | 5.74 |  | 5.82 | 5.30 | 5.40 | 5.40 | 5.60 | 5.40 | 5.70 | 50 | 50 | 50 |  | 
19 | Cc1n[nH]c(=O)c2c1c1cc(Br)ccc1n2Cc1ccc(C#N)cc1 | < 5.00 | < 5.00 | 5.72 | < 5.00 | 5.70 | 5.70 | 5.40 | 5.70 | 5.70 | 5.52 | 5.70 |  |  |  |  | 
20 | COc1ccc2c(c1)c1c(C)n[nH]c(=O)c1n2Cc1cccc(C#N)c1 | < 5.00 | < 5.00 | 5.48 |  | 5.70 | 5.52 | 5.52 | 5.30 | 5.70 | 5.40 | 5.30 |  |  |  |  | 
21 | Cc1n[nH]c(=O)c2c1c1cc(Br)ccc1n2Cc1cccc(C#N)c1 | < 5.00 | < 5.00 | 7.04 | 6.53 | 5.70 | 5.70 | 5.40 | 5.30 | 5.60 | 5.40 | 5.40 |  |  |  |  | 
22 | Oc1cccc(-c2nc(N3CCOCC3)c3oc4ncccc4c3n2)c1 [PI-103] |  |  |  |  | 5.82 | 6.05 | 4.82 | 6.00 | 5.82 | 5.52 | 5.82 |  |  | 30 | 40 | 30
23 | CC[C@H](CO)Nc1nc(NCc2ccccc2)c2ncn(C(C)C)c2n1 [SELICICLIB] |  |  |  |  |  |  |  | 5.15 | 5.00 | 4.70 | < 4.60 |  |  |  |  | 

From ChEMBL document CHEMBL2086312, “Synthesis and biological evaluation of new 5-benzylated 4-oxo-3,4-dihydro-5H-pyridazino[4,5-b]indoles as PI3Kα inhibitors” (Eur J Med Chem, 2012)
